In ChEMBL document CHEMBL3763019, “Discovery of benzenesulfonamide derivatives as potent PI3K/mTOR dual inhibitors with in vivo efficacies against hepatocellular carcinoma” (Bioorg Med Chem, 2016):

Key:
[1] = Antiproliferative activity against human OVCAR5 cells incubated for 48 hrs by sulforhodamine B assay; format: functional; settings: OVCAR-5, 48 h
Summary of the method: (§1)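 Run externally by the US National Cancer Institute as part of its 60 human cancer cell line cytotoxicity screen (NCI-60).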

[2] = Antiproliferative activity against human OVCAR8 cells incubated for 48 hrs by sulforhodamine B assay; format: functional; settings: OVCAR-8, 48 h; summary of the method: as §1
[3] = Antiproliferative activity against human SKOV3 cells incubated for 48 hrs by sulforhodamine B assay; format: functional; settings: SK-OV-3, 48 h; summary of the method: as §1
[4] = Antiproliferative activity against human TK10 cells incubated for 48 hrs by sulforhodamine B assay; format: functional; settings: TK-10, 48 h
[5] = Antiproliferative activity against human UO31 cells incubated for 48 hrs by sulforhodamine B assay; format: functional; settings: UO-31, 48 h
[6] = Antiproliferative activity against human PC3 cells incubated for 48 hrs by sulforhodamine B assay; format: functional; settings: PC-3, 48 h; summary of the method: as §1
MDA-MB-231 = assay: Antiproliferative activity against human MDA-MB-231 cells incubated for 48 hrs by sulforhodamine B assay; format: functional; settings: MDA-MB-231, 48 h; summary of the method: as §1
[7] = Antiproliferative activity against human Hs 578T cells incubated for 48 hrs by sulforhodamine B assay; format: functional
MDA-MB-468 = assay: Antiproliferative activity against human MDA-MB-468 cells incubated for 48 hrs by sulforhodamine B assay; format: functional; settings: MDA-MB-468, 48 h; summary of the method: as §1
A549 [8] = assay: Inhibition of insulin-stimulated PI3K in human A549 cells assessed as suppression of AKT phosphorylation at Ser473 after 30 mins by Western blot analysis; format: cell-based
Summary of the method: (§2)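 A549 cells were insulin-stimulated for 2 h, then exposed to four compound concentrations for 30 min. Lysis was in ice-cold RIPA buffer, protein was quantified by BCA, and lysates were run on 10% SDS-PAGE and transferred to nitrocellulose. Detection was by infrared imaging, with β-actin as loading control.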

[9] = target: Serine/threonine-protein kinase mTOR (Homo sapiens, UniProt P42345); assay: Inhibition of insulin-stimulated mTOR phosphorylation in human A549 cells after 30 mins by Western blot analysis; format: cell-based; summary of the method: as §2
Mus musculus = assay: Toxicity in BALB/C nude mouse xenografted with human Bel7404 cells assessed as mortality at 30 mg/kg, po qd for 14 consecutive days; format: organism-based; settings: in vivo
Summary of the method: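 Male BALB/C nude mice were implanted with BEL-7404 cells. When tumors reached 100–300 mm³ (after 12 days), mice were randomized to 6 per treatment group and 8 controls. The drug, suspended in 5% polysorbate 80 in water, was given orally once daily for 14 days from day 13. Body weight and mortality were tracked during dosing, and mice were sacrificed on day 29.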

[10] = Antiproliferative activity against human NCI60 incubated for 48 hrs by sulforhodamine B assay; format: functional; settings: NCI60, 48 h; summary of the method: as §1
[11] = target: Phosphatidylinositol 4,5-bisphosphate 3-kinase catalytic subunit alpha isoform (Homo sapiens, UniProt P42336); assay: Inhibition of PI3K-alpha (unknown origin) using PIP2 as substrate incubated for 1 hr by Kinase-Glo luminescent kinase assay
Phosphatidylinositol 4,5-bisphosphate 3-kinase catalytic subunit alpha isoform, sequence (P42336 whole entry, canonical isoform): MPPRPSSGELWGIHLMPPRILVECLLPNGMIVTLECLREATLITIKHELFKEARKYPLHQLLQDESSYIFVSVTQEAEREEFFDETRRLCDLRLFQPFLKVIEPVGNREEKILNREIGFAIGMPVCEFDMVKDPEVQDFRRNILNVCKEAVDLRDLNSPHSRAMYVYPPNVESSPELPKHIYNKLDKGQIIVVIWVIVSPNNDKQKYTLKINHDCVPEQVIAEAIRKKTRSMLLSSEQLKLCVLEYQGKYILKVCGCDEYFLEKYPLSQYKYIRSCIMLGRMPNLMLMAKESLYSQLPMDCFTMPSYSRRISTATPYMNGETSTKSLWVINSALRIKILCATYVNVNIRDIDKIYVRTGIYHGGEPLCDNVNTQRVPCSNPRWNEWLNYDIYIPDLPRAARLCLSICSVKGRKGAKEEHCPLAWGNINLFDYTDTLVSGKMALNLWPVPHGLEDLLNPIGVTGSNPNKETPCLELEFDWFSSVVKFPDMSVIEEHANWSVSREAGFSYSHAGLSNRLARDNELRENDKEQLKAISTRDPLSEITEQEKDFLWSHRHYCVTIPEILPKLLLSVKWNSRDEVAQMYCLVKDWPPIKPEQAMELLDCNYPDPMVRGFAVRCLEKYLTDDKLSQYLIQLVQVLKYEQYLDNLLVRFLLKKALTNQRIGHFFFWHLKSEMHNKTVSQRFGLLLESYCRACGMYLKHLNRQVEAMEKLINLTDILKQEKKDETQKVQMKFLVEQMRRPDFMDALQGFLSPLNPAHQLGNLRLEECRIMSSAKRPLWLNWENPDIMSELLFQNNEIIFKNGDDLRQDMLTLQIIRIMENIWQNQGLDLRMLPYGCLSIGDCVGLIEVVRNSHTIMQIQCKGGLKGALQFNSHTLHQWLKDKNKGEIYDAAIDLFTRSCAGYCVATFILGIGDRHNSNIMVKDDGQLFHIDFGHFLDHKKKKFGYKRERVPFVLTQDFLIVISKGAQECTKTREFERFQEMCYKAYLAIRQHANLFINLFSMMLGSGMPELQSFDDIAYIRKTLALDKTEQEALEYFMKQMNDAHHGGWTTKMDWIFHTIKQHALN

K562 = assay: Antiproliferative activity against human K562 cells incubated for 48 hrs by sulforhodamine B assay; format: functional; settings: K562, 48 h; summary of the method: as §1
[12] = Antiproliferative activity against human MOLT4 cells incubated for 48 hrs by sulforhodamine B assay; format: functional; settings: MOLT-4, 48 h; summary of the method: as §1
[13] = Antiproliferative activity against human RPMI8226 cells incubated for 48 hrs by sulforhodamine B assay; format: functional; settings: RPMI-8226, 48 h
SR = assay: Antiproliferative activity against human SR cells incubated for 48 hrs by sulforhodamine B assay; format: functional; summary of the method: as §1
A549 [14] = assay: Antiproliferative activity against human A549 cells incubated for 48 hrs by sulforhodamine B assay; format: functional; settings: A549, 48 h; summary of the method: as §1
EKVX = assay: Antiproliferative activity against human EKVX cells incubated for 48 hrs by sulforhodamine B assay; format: functional
NCI-H522 = assay: Antiproliferative activity against human NCI-H522 cells incubated for 48 hrs by sulforhodamine B assay; format: functional; settings: NCI-H522, 48 h; summary of the method: as §1
[15] = Antiproliferative activity against human COLO205 cells incubated for 48 hrs by sulforhodamine B assay; format: functional; settings: COLO 205, 48 h; summary of the method: as §1
KM12 = assay: Antiproliferative activity against human KM12 cells incubated for 48 hrs by sulforhodamine B assay; format: functional; settings: KM12, 48 h; summary of the method: as §1
[16] = Antiproliferative activity against human SW620 cells incubated for 48 hrs by sulforhodamine B assay; format: functional; settings: SW-620, 48 h; summary of the method: as §1
[17] = Antiproliferative activity against human SF268 cells incubated for 48 hrs by sulforhodamine B assay; format: functional; settings: SF-268, 48 h; summary of the method: as §1
[18] = Antiproliferative activity against human SF295 cells incubated for 48 hrs by sulforhodamine B assay; format: functional; settings: SF-295, 48 h; summary of the method: as §1
[19] = Antiproliferative activity against human SNB75 cells incubated for 48 hrs by sulforhodamine B assay; format: functional; settings: SNB-75, 48 h; summary of the method: as §1
Malme-3M = assay: Antiproliferative activity against human MALME-3M cells incubated for 48 hrs by sulforhodamine B assay; format: functional; summary of the method: as §1
SK-MEL-28 = assay: Antiproliferative activity against human SK-MEL-28 cells incubated for 48 hrs by sulforhodamine B assay; format: functional; settings: SK-MEL-28, 48 h; summary of the method: as §1
[20] = Antiproliferative activity against human UACC257 cells incubated for 48 hrs by sulforhodamine B assay; format: functional; settings: UACC-257, 48 h
[21] = read-out: pLC50 (the source's name) (converted)

Compound: COc1ncc(-c2ccc3nccc(C#CCN4CCN(S(C)(=O)=O)CC4)c3c2)cc1NS(=O)(=O)c1ccc(F)cc1F
- GI50 [1]: 0.0372 µM
- CC50 [1, 21]: 60.3 µM
- TGI ([1]; read-out: pTGI (converted)): 16.2 µM
- GI50 [2]: 0.251 µM
- CC50 [2, 21]: 67.6 µM
- TGI ([2]; read-out: pTGI (converted)): 10.7 µM
- GI50 [3]: 0.0174 µM
- CC50 [3, 21]: 33.9 µM
- TGI ([3]; read-out: pTGI (converted)): 0.229 µM
- GI50 [4]: 0.0118 µM
- CC50 [4, 21]: 38.9 µM
- GI50 [5]: 0.0316 µM
- CC50 [5, 21]: 39.8 µM
- TGI ([5]; read-out: pTGI (converted)): 11.7 µM
- GI50 [6]: 0.0631 µM
- CC50 [6, 21]: 36.3 µM
- TGI ([6]; read-out: pTGI (converted)): 10.2 µM
- GI50 (MDA-MB-231): 0.437 µM
- CC50 (MDA-MB-231; [21]): 72.4 µM
- TGI (MDA-MB-231; read-out: pTGI (converted)): 19.5 µM
- GI50 [7]: 0.0186 µM
- CC50 [7, 21]: > 100 µM
- GI50 (MDA-MB-468): 0.017 µM
- CC50 (MDA-MB-468; [21]): 1.38 µM
- TGI (MDA-MB-468; read-out: pTGI (converted)): 0.0851 µM
- inhibition (A549 [8]): Dose-dependent effect
- inhibition [9]: Dose-dependent effect
- Activity (Mus musculus): Non-toxic
- GI50 [10]: 0.065 µM
- IC50 [11]: 0.002 µM
- GI50 (K562): 0.646 µM
- CC50 (K562; [21]): > 100 µM
- TGI (K562; read-out: pTGI (converted)): 17 µM
- GI50 [12]: 0.038 µM
- CC50 [12, 21]: > 100 µM
- TGI ([12]; read-out: pTGI (converted)): 1.15 µM
- GI50 [13]: 0.263 µM
- TGI ([13]; read-out: pTGI (converted)): 1.45 µM
- GI50 (SR): 0.251 µM
- CC50 (SR; [21]): > 100 µM
- TGI (SR; read-out: pTGI (converted)): 15.5 µM
- GI50 (A549 [14]): 0.0724 µM
- CC50 (A549 [14]; [21]): 44.7 µM
- TGI (A549 [14]; read-out: pTGI (converted)): 5.5 µM
- GI50 (EKVX): 0.0257 µM
- CC50 (EKVX; [21]): 42.7 µM
- GI50 (NCI-H522): 0.178 µM
- CC50 (NCI-H522; [21]): 5.89 µM
- TGI (NCI-H522; read-out: pTGI (converted)): 1.74 µM
- GI50 [15]: 0.0427 µM
- CC50 [15, 21]: 7.24 µM
- TGI ([15]; read-out: pTGI (converted)): 1.12 µM
- GI50 (KM12): 0.275 µM
- CC50 (KM12; [21]): 4.79 µM
- TGI (KM12; read-out: pTGI (converted)): 1.48 µM
- GI50 [16]: 0.229 µM
- CC50 [16, 21]: 6.92 µM
- TGI ([16]; read-out: pTGI (converted)): 1.95 µM
- GI50 [17]: 0.11 µM
- CC50 [17, 21]: 25.1 µM
- TGI ([17]; read-out: pTGI (converted)): 2.88 µM
- GI50 [18]: 0.0741 µM
- CC50 [18, 21]: 29.5 µM
- TGI ([18]; read-out: pTGI (converted)): 1 µM
- GI50 [19]: 0.0107 µM
- CC50 [19, 21]: 28.8 µM
- TGI ([19]; read-out: pTGI (converted)): 0.151 µM
- GI50 (Malme-3M): 0.0199 µM
- CC50 (Malme-3M; [21]): 33.9 µM
- TGI (Malme-3M; read-out: pTGI (converted)): 0.324 µM
- GI50 (SK-MEL-28): 0.0347 µM
- CC50 (SK-MEL-28; [21]): 5.25 µM
- TGI (SK-MEL-28; read-out: pTGI (converted)): 1.05 µM
- GI50 [20]: 0.0389 µM
- CC50 [20, 21]: 15.5 µM
- TGI ([20]; read-out: pTGI (converted)): 0.603 µM
